What was measured:
[1] = Ratio of lethal dose to that of effective dose in mice; format: ADME, organism-based; details: mouse, in vivo
[2] = organism: Mus musculus; assay: Antiarrhythmic potency in female roswell park white mice using chloroform-induced ventricular fibrillation assay; format: functional; details: Heart
[3] = Compound was evaluated for acute toxicity (24 h) in female roswell park white mice given intraperitoneally; format: organism-based; details: mouse, in vivo, ip
How it was run: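 Female Roswell Park (ICR) mice, about 15–25 g, dosed intraperitoneally in groups of at least ten. At least three dose levels were spaced logarithmically at intervals of 0.1 or less. Deaths were scored at 24 h.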

Which therapeutic index (LD50/ED50) [1] does the source give for Cc1ccc(C(=O)NC2CCCC3CN(C)CCC32)cc1 (stereo not given) here?
Its therapeutic index (LD50/ED50) is 7.3.

And the ED50 [2]?
Its ED50 is 110 µmol/kg.

What about the LD50 at 24 h [3] of the same compound?
Its LD50 at 24 h is 803 µmol/kg.

With COc1ccc(C(=O)NC2CCCC3CN(C)CCC32)cc1 (stereo not given) as the compound, how does the therapeutic index (LD50/ED50) [1] read?
Its therapeutic index (LD50/ED50) is 10.4.

And the ED50 [2]?
The ED50 was 109 µmol/kg.

What about the LD50 at 24 h [3] of the same compound?
Its LD50 at 24 h is 1140 µmol/kg.

With C=C[C@H]1CN2CC[C@H]1C[C@@H]2[C@@H](O)c1ccnc2ccc(OC)cc12 [QUINIDINE] as the compound, how does the ED50 [2] read?
Its ED50 is 122 µmol/kg.

What about the LD50 at 24 h [3] of the same compound?
Its LD50 at 24 h is 524 µmol/kg.

Which therapeutic index (LD50/ED50) [1] does the source give for CN1CCC2C(CCCC2NC(=O)c2ccc(C(F)(F)F)cc2)C1 (stereo not given) here?
Its therapeutic index (LD50/ED50) is 13.6.

What about the ED50 [2] of the same compound?
Its ED50 is 48 µmol/kg.

And the LD50 at 24 h [3]?
Its LD50 at 24 h is 661 µmol/kg.

With CN1CCC2C(CCCC2NC(=O)c2ccc([N+](=O)[O-])cc2)C1 (stereo not given) as the compound, how does the therapeutic index (LD50/ED50) [1] read?
The therapeutic index (LD50/ED50) was 11.7.

And the ED50 [2]?
Its ED50 is 95 µmol/kg.

And the LD50 at 24 h [3]?
The LD50 at 24 h was 1100 µmol/kg.

With CN1CCC2C(CCCC2NC(=O)c2ccc(Cl)c(Cl)c2)C1 (stereo not given) as the compound, how does the therapeutic index (LD50/ED50) [1] read?
Its therapeutic index (LD50/ED50) is 19.6.

And the ED50 [2]?
The ED50 was 32 µmol/kg.

And the LD50 at 24 h [3]?
Its LD50 at 24 h is 630 µmol/kg.

Which therapeutic index (LD50/ED50) [1] does the source give for CN1CCC2C(CCCC2NC(=O)c2ccc(Cl)cc2)C1 (stereo not given) here?
The therapeutic index (LD50/ED50) was 19.

And the ED50 [2]?
Its ED50 is 49 µmol/kg.

What about the LD50 at 24 h [3] of the same compound?
Its LD50 at 24 h is 929 µmol/kg.

With CN1CCC2C(CCCC2NC(=O)c2ccc(Cl)cc2Cl)C1 (stereo not given) as the compound, how does the therapeutic index (LD50/ED50) [1] read?
The therapeutic index (LD50/ED50) was 7.1.

And the ED50 [2]?
Its ED50 is 88 µmol/kg.

What about the LD50 at 24 h [3] of the same compound?
Its LD50 at 24 h is 624 µmol/kg.

Which therapeutic index (LD50/ED50) [1] does the source give for CN1CCC2C(CCCC2NC(=O)c2ccc(F)cc2)C1 (stereo not given) here?
Its therapeutic index (LD50/ED50) is 9.

What about the ED50 [2] of the same compound?
Its ED50 is 110 µmol/kg.

And the LD50 at 24 h [3]?
The LD50 at 24 h was 992 µmol/kg.

With CN1CCC2C(CCCC2NC(=O)c2cccc(Cl)c2)C1 (stereo not given) as the compound, how does the therapeutic index (LD50/ED50) [1] read?
The therapeutic index (LD50/ED50) was 8.36.

What about the ED50 [2] of the same compound?
The ED50 was 73 µmol/kg.

What about the LD50 at 24 h [3] of the same compound?
Its LD50 at 24 h is 613 µmol/kg.

Which therapeutic index (LD50/ED50) [1] does the source give for COc1cc(C(=O)NC2CCCC3CN(C)CCC32)cc(OC)c1OC (stereo not given) here?
The therapeutic index (LD50/ED50) was 24.

What about the ED50 [2] of the same compound?
Its ED50 is 25 µmol/kg.

And the LD50 at 24 h [3]?
The LD50 at 24 h was 610 µmol/kg.

With CN1CCC2C(CCCC2NC(=O)c2ccccc2)C1 (stereo not given) as the compound, how does the therapeutic index (LD50/ED50) [1] read?
The therapeutic index (LD50/ED50) was 8.58.

And the ED50 [2]?
Its ED50 is 101 µmol/kg.

What about the LD50 at 24 h [3] of the same compound?
Its LD50 at 24 h is 866 µmol/kg.
